Most compounds without a hit are left out; they make up all but 1.4% or so of the library.
iPSC survival up – hiPSC single-cell survival enhancement; ATPlite luminescence; 100% = ROCK inhibitor wells, 0% = DMSO; survival enhancement, % at 20 µM; 360,000 compounds, 0.044% hits; AID 602274; in the data active means survival enhancement above about 18%;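 further: cells exposed to compounds for 16 hours before the ATP read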
CendR NRP1 mod – NRP-1/CendR interaction modulation; O14786; FAM-RPARPAR peptide binding to NRP-1, fluorescence polarization; inhibition, % at 25 µM; 360,000 compounds, 0.85% hits;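 active means inhibition or corrected inhibition above about 18%, plus a signal ratio from 0.5 to 1.5, limit read from the data, passing the limit was not always enough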
SKN-1 inh – inhibitors of C. elegans SKN-1. C. elegans VP596 Pgst-4::GFP/RFP ratio, acrylamide-induced, 24 h. inhibition, % at 21.8 µM. 360,000 compounds, 0.49% hits;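 active means interference check ratio from 0.5 to 1.5 plus GFP to RFP signal ratio inhibition reaching or exceeding a fixed threshold, cut at about 30% in these data, passing the limit was not always enough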
MT1-MMP act inh – inhibitors of human MT1-MMP activation; HT1080 RFP-PRO-GFP cells, GFP/RFP ratio fluorescence, overnight; percent of plate control window, DMSO zero; GFP/RFP ratio change, % at 20 µM; 360,000 compounds, 0.061% hits; AID 651647;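 active means GFP/RFP ratio change of at least 30% with cell ATP level not reduced by more than half and red fluorescence within 50% of control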
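Assay system: RFP-PRO-GFP reporter HT1080 cells; read-out basis: GFP/RFP fluorescence ratio; benchmarks: DMSO wells and RFP-L50D-GFP cells; doses: 20 µM single dose, 1% DMSO; schedule: overnight cell settling, then overnight compound exposure, 37 °C, 5% CO2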
An asterisk follows results filed as active; . = not tested or not shown.

SMILES	iPSC survival up	CendR NRP1 mod	SKN-1 inh	MT1-MMP act inh
Clc1ccc(-c2cn3c(n2)-c2ccccc2C3)cc1Cl	-3	-8	40*	15
CN(C)c1ccc(N=Cc2nc(-c3ccccc3)oc2O)cc1	1	134	46	-84
Oc1ccc(/C=N/Nc2cc(N3CCOCC3)nc(N3CCOCC3)n2)cc1O	-1	26*	6	8
Cc1ccccc1NS(=O)(=O)c1cc(C(=O)Nc2ccccc2-c2ccccc2)ccc1Cl	2	0	2	-5
O=C(Nc1ccc(NC(=O)C2CC2)nc1)c1cnccn1	-3	19*	-4	1
COc1ccccc1N1CCN(CC(=O)NC(=O)NCc2ccccc2)CC1	0	7	9	4
COC(=O)C1CCC(=S)N1C(=O)c1ccccc1 (stereo not drawn)	0	-6	0	-5
Clc1ccc(N=c2ssnc2Cl)cc1	1	-3	92*	-1
NCc1cc2c3c(c1)CCCN3CCC2	1	40*	62	-3
CCc1ccc(CNC(=O)C2CCCN(S(=O)(=O)N3CC(C)CC(C)C3)C2)cc1 (stereo not drawn)	0	22*	-4	-13
CCc1noc(C)c1C(=O)OCC(=O)NCCc1ccc(OC)cc1	0	9	17	-1
Cc1noc(C)c1NC(=O)N(C)C[C@H]1Oc2c(NC(=O)Nc3ccc(C(F)(F)F)cc3)cccc2C(=O)N([C@H](C)CO)C[C@@H]1C	-1	14	0	0
O=C(NC[C@@H]1CC[C@@H](Cc2ccc(-c3ccccc3)cc2)O1)Nc1ccc(Br)cc1	-1	2	14	-25
c1ccc(C2=NCCCO2)cc1	-1	-5	0	3
CCOC(=O)c1cn(CC)c2cc(N3CCOCC3)c(F)cc2c1=O	-1	1	40*	-1
CSc1ccc(S(=O)(=O)N2CC(=O)Nc3ccccc32)cc1	0	-14	6	0
Cc1cnc(NC(=O)C(C)N2C(=O)C3CC=CCC3C2=O)s1 (stereo not drawn)	2	3	-38	2
CCOc1cc(CNCC(C)C)cc(Cl)c1OCc1ccccc1	2	1	19	-2
CCCc1cc2c(cc1NC(=O)c1ccco1)OCO2	-1	-6	4	0
COc1ccc(OCCCC(=O)N2CCCc3ccccc32)cc1	0	7	-19	-5
COc1ccc(C2(C)NC(=O)N(CC(=O)Nc3ccc(Br)cc3F)C2=O)cc1OC (stereo not drawn)	0	5	-1	3
CCn1nc(C)c(CN2CCC(n3nccc3NC(=O)Cc3ccccc3)CC2)c1C	1	21*	5	0
Cn1c(=O)[nH]c(=O)c2c1nc(N1CCOCC1)n2CCCSc1ncccn1	5	22*	18	4
CN(C)c1ccc(N=Nc2cccc(F)c2)cc1	-1	6	34*	1
CSCCC(NC(=O)c1ccccc1)C(=O)OCC(=O)c1ccc[nH]1 (stereo not drawn)	1	-2	3	0
SMILES	iPSC survival up	CendR NRP1 mod	SKN-1 inh	MT1-MMP act inh
COc1ccccc1C(=O)NN(C)C1=NS(=O)(=O)c2ccccc21	1	20*	17	-3
CC(=O)Nc1ccccc1OCC(=O)N(Cc1ccccc1)C(C)C	0	38*	0	5
CC(C)c1ccc(S(=O)(=O)N2CCN(C(=O)CCNS(=O)(=O)c3ccccc3F)CC2)cc1	0	-7	19	1
O=C(CCCC(=O)N1CCN(c2ccccc2F)CC1)c1ccccc1	-4	-3	-2	1
CCOC(=O)C1=C(COC(=O)c2cc([N+](=O)[O-])ccc2Cl)NC(=O)NC1C (stereo not drawn)	-1	6	7	1
O=C(Nc1cccc2ncccc12)c1ccccc1Cl	0	11	9	-3
c1ccc(Cc2nnc3n2CCCCC3)cc1	-2	14	-3	5
O=C(c1ccc(S(=O)(=O)N2CCCC2)cc1)N1CCCCC1	0	-4	-3	0
CN(C)c1cc(N/N=C\c2ccccc2)nc(N(C)C)n1	-2	35*	14	-4
COCc1nnc(NC(=O)c2c(-c3c(Cl)cccc3Cl)noc2C)s1	0	20*	10	-8
COc1cc2sc3cc(NCc4ccc5c(c4)OCO5)ccc3c(=O)c2cc1OC	-2	-8	11	5
CCNC(=S)NCc1ccc(F)cc1	2	-3	3	-4
CCOc1ccccc1N1CCN(C(=O)c2ccncc2)CC1	0	43*	6	7
CCc1cccc(CC)c1NC(=S)Nc1ccccc1	-4	20*	8	2
COc1ccc(NC(=O)Cn2nnc(C(=O)Nc3ccccc3C)c2N)cc1	0	19*	-2	-1
COc1ccc(CNC(=O)C2CCNCC2)cc1	0	4	-9	-5
Cc1c(C)[n+](=O)c(-c2ccc(Br)cc2)c(C)n1[O-]	0	1	6	1
CN(C)CCCNC(=O)c1cccc(-c2ccc3nncn3c2)c1	0	9	0	3
Cc1ccc(CN2CC(C(=O)Nc3ccccc3N3CCCC3)CC2=O)cc1 (stereo not drawn)	0	-4	-2	7
O=C(NCCNC1CCC(c2ccccc2)CC1)c1ccc(F)cc1 (stereo not drawn)	-1	12	-2	.
CC1=C(C(=O)OCc2ccccc2)C(c2ccc([N+](=O)[O-])cc2)NC(=O)N1CCCC(=O)O (stereo not drawn)	-1	33*	4	4
CC(C)OC(=O)CSc1nnc(-c2ccc(Cl)cc2)n1N	-1	8	3	7
COc1ccc(C(C(=O)NC(C)(C)C)N(C(=O)CCC(=O)Nc2cc(C)on2)c2c(C)cccc2C)cc1 (stereo not drawn)	-1	31*	23	-6
NCCCC[C@H]1CN=C(N)N1CCC12CC3CC(CC(C3)C1)C2	-2	38*	4	6
Clc1cccc(-c2nc3ccc(Br)cn3c2Cc2ccccc2)c1	0	-35	36*	-3
SMILES	iPSC survival up	CendR NRP1 mod	SKN-1 inh	MT1-MMP act inh
Clc1ccc(Nc2ncnc3c2cnn3-c2ccccc2)cc1	0	-10	37*	-6
Fc1ccccc1CSc1ccc(-c2ccco2)nn1	0	2	39*	3
CC(C)c1nc(-c2ccc([N+](=O)[O-])cc2)cs1	0	0	53*	2
Cc1cc(N(C)C)ccc1N=Nc1ccc2ncccc2c1	-1	1	69*	12
CCCCCCC(=O)N=Nc1c(O)[nH]c2ccc([N+](=O)[O-])cc12	3	13	-6	10
CC[C@@]12C(=O)N(c3ccc(OC)cc3)C(=O)N1[C@H](c1cccc(C)c1)[C@@H]1C(=O)N(Cc3ccccc3)C(=O)[C@@H]12	4	35*	7	-2
COc1cccc(C2=NN(C(C)=O)C(c3cccs3)C2)c1 (stereo not drawn)	0	-6	36*	0
COC(=O)c1cc(C(=O)OC)n(Cc2ccc(Br)cc2)n1	1	32*	17	0
Oc1cc2c(cc1O)[C@H]1c3ccc(O)c(O)c3OC[C@@]1(O)C2	-2	17	37*	21

Assay outcomes from PubChem.
